According to PubChem BioAssay AID493183 (Sanford-Burnham Center for Chemical Genomics, 2011):
Calls of active or inactive are those of the source.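 The calls were made as follows: active = mean EC50 below 10 µM; inactive = the rest.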

Molecular target: Apelin receptor (Homo sapiens) (UniProt P35414)
Test: APJ receptor agonists, beta-arrestin recruitment, SAR follow-up, cell-based, CHO-K1 AGTRL-1, PathHunter luminescence, set 4 (AID 493183)
Settings: CHO-K1 AGTRL-1 PathHunter beta-arrestin
In short: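 System: CHO-K1 APJ β-arrestin enzyme-fragment complementation cell line | Timing: Cells seeded overnight, compound exposure 90 min at 25 °C, detection 60 min | Technique: Luminescence from β-gal fragment complementation after adding detection reagent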

Sequence of Apelin receptor (Homo sapiens) (P35414 whole entry, looked up): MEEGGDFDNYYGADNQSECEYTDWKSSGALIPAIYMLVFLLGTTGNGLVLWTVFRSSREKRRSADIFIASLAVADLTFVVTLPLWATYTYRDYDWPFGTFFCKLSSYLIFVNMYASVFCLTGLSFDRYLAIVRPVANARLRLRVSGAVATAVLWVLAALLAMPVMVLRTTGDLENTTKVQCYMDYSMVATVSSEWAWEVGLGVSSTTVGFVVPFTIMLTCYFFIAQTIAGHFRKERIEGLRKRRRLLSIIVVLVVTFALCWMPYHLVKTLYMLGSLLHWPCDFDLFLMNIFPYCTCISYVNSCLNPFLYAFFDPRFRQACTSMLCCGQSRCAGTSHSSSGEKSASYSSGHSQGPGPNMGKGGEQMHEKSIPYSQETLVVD

Row | Compound | EC50
1 | CC1=CC(=O)C(C(C)C)=C/C1=N/OS(=O)(=O)c1cccnc1 | 6.45 µM
2 | CC1=CC(=O)C(C(C)C)=C/C1=N/OS(=O)(=O)c1ccc(C(C)(C)C)cc1 | inactive
3 | COC(=O)c1cc(NS(=O)(=O)c2ccccc2)ccc1O | > 79 µM (inactive)
4 | CC1=CC(=O)C(C(C)C)=C/C1=N/OS(=O)(=O)c1ccc(C(F)(F)F)cc1 | 3.69 µM
5 | O=S(=O)(Nc1cc(Cl)c(O)c(Cl)c1)c1ccccc1 | > 79 µM (inactive)
6 | CC1=CC(=O)C(C(C)C)=C/C1=N/OS(=O)(=O)c1ccc(OC(F)(F)F)cc1 | 3.82 µM
7 | Cc1cc(O)c(C(C)C)cc1NS(=O)(=O)c1ccccc1 | > 79 µM (inactive)
